Tests used:
advanced LUAD tumors = details: cited from earlier work
Caco-2 monolayers = experiment: Caco-2 permeability assay; type: in vitro ADME, Human
In short: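 Caco-2 cells grown in EMEM with 20% FBS and 1% PenStrep, then seeded on inserts for ~20 days to form confluent monolayers. Free test compound or its cyclodextrin complexes added apically; transport followed over 2 h, plus basolateral-to-apical for efflux. Controls: ranitidine (low), warfarin (high), talinolol (P-gp). Papp = (dQ/dt)/(C0×A); efflux ratio = Papp(B→A)/Papp(A→B). Integrity by TEER with lucifer yellow transport.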

intestine = details: mouse, in vivo, 10 mg/kg; cited from earlier work
intestinal mucosa = experiment: Intestinal toxicity by histopathological scoring; type: in vivo; details: mice, oral, 10 mg/kg/d over 7 days
In short: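 Mice given free test compound or cyclodextrin complexes orally at 10 mg/kg/d for 7 days; PBS group included. Intestine fixed in 10% formalin for 24 h, paraffin-embedded, sectioned at 5 μm and H&E stained. Duodenum examined at 20×. Mucosal damage graded: grade 0, normal villi; grade 1, subepithelial Gruenhagen's space at villus tips; higher grades follow.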

[1] = cited from earlier work

In the case of `Cc1cc(-c2ncc(CC(=O)Nc3ccc(-c4cnccn4)cn3)cc2C)ccn1` [LGK974], the “effect in mice with advanced LUAD tumors” value (advanced LUAD tumors) is listed as “suppressed Wnt target genes, inhibited tumor growth and proliferation, and extended survival”, the “permeability across Caco-2 monolayers” value (Caco-2 monolayers; A → B and B → A, 2 h) is listed as “high permeability” and the “transepithelial electrical resistance (TEER) after treatment” value (Caco-2 monolayers; Caco-2 monolayers, 2 h treatment) is listed as “did not decrease significantly”. For the same compound, the “intestinal toxicity on oral administration” value (intestine) was “induces intestinal toxicity”, the “intestinal mucosal damage (histopathological scoring)” value (intestinal mucosa) was “Intestinal mucosal damage was observed” and the “solubility in aqueous environments” value [1] was “poorly soluble”.
